Laboratory results published in ChEMBL document CHEMBL2412989, “Antiproliferative activity on human prostate carcinoma cell lines of new peptidomimetics containing the spiroazepinoindolinone scaffold” (Bioorg Med Chem, 2013).
Calls of active or inactive are those of the source. The calls are words filed in the database; no cut-off is given here.

What was measured:
[1] = molecular target: T1, Growth hormone secretagogue receptor type 1 (Homo sapiens, UniProt Q92847); experiment: Agonist activity at GHS-R1a (unknown origin)
[2] = system: DU-145; experiment: Antiproliferative activity against human DU145 cells assessed as growth inhibition at 10^-9 M after 48 hrs by BrdU-incorporation assay relative to untreated cells in presence of GHS-R1a antagonist D-Lys-GHRP-6; format: functional, cell-based
How it was run: (§1)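 BrdU-incorporation proliferation assay in DU145 cells. Cells seeded at 5 × 10^4/well, 24 h, then switched to RPMI 1640/5% charcoal-stripped FBS containing compound together with GHS-R1a antagonist D-Lys3-GHRP-6 at 10^-6 M. BrdU pulse 4 h before end. Eu-anti-BrdU time-resolved fluorescence, blank from cell-free wells. Mean of ≥3 experiments in 8 replicates, relative to untreated cells.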

[3] = system: DU-145; experiment: Antiproliferative activity against human DU145 cells assessed as growth inhibition at 10^-6 M after 48 hrs by BrdU-incorporation assay relative to untreated cells; format: functional; conditions: DU-145, 48 h, read-out: GI
How it was run: (§2)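 DU145 prostate carcinoma cells (ATCC) kept in RPMI 1640/5% FBS. 5 × 10^4 cells/well seeded, 24 h at 37 °C, 5% CO2. Medium then replaced by RPMI 1640/5% charcoal-stripped FBS with compound. BrdU added 4 h before end of incubation. Fixed cells probed with Eu-conjugated anti-BrdU (0.5 µg/mL), time-resolved fluorescence read. Cell-free wells used as blank. Mean of ≥3 experiments, 8 replicates each, expressed vs untreated cells.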

[4] = system: DU-145; experiment: Antiproliferative activity against human DU145 cells assessed as growth inhibition at 10^-6 M after 48 hrs by BrdU-incorporation assay relative to untreated cells in presence of GHS-R1a antagonist D-Lys-GHRP-6; format: functional, cell-based; how it was run: as §1
[5] = system: DU-145; experiment: Antiproliferative activity against human DU145 cells assessed as growth inhibition at 10^-9 M after 48 hrs by BrdU-incorporation assay relative to untreated cells; format: functional; conditions: DU-145, 48 h, read-out: GI; how it was run: as §2
[6] = molecular target: T1, Growth hormone secretagogue receptor type 1; experiment: Induction of GHS-R1a-mediated ERK1/2 phosphorylation in human DU145 cells at 10^-9 to 10^-6 M after 10 mins by Western blot analysis; format: cell-based; conditions: DU-145
How it was run: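 DU145 cells serum-starved 16 h, then exposed to compound (10^-6 or 10^-9 M) for 10 min. Lysed in T-PER with protease inhibitors, protein by BCA. SDS-PAGE, nitrocellulose transfer, 5% milk/TBST block. Probed overnight at 4 °C with anti-pERK1/2 (1:150) and anti-ERK1/2 (1:1000), then peroxidase secondary 2 h RT. Mean ± SD of three independent experiments, one-way ANOVA.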

[7] = molecular target: T1, Growth hormone secretagogue receptor type 1; experiment: Induction of GHS-R1a-mediated ERK1/2 phosphorylation in human DU145 cells at 10^-6 M after 10 mins by Western blot analysis in presence of D-Lys-GHRP-6; format: cell-based; conditions: DU-145
How it was run: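 Western blot of ERK1/2 phosphorylation in 16 h serum-starved DU145 cells. Cells pretreated 1 h with 10^-6 M D-Lys3-GHRP-6, then exposed 10 min to compound. pERK1/2 (1:150) and total ERK1/2 (1:1000) antibodies, overnight 4 °C, peroxidase secondary. Mean ± SD, three independent experiments, one-way ANOVA.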

[8] = Agonist activity at GHS-R1a in rat pituitary cells; format: cell-based; conditions: Pituitary gland cell

T1 sequence (Q92847 whole entry): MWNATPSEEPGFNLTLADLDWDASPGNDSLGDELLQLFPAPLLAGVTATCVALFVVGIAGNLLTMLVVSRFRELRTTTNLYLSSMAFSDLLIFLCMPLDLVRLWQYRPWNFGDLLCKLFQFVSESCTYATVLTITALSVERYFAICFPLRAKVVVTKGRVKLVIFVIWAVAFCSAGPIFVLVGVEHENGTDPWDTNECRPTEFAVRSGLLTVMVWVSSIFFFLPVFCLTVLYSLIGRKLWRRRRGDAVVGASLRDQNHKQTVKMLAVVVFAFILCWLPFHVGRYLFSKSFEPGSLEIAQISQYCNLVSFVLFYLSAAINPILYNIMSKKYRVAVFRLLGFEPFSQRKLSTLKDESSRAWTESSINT

In the case of CC(C)(N)C(=O)N[C@H](Cc1c[nH]c2ccccc12)C(=O)N1CCC2(CC1)C[C@H](O)c1ccccc12, the EC50 [1] is reported as 0.6 nM.

In the case of CC(C)(N)C(=O)N[C@@H](Cc1c[nH]c2ccccc12)C(=O)N1CCC[C@@]2(CC1)C(=O)Nc1ccccc12, the “growth inhibition (GI)” value [2] is reported as “inactive”, the inhibition of growth at 1 µM [3] is reported as -27% and the “growth inhibition (GI)” value [4] is reported as “inactive”. The inhibition of growth at 0.001 µM [5] was -20%, the Activity [6] was “Active” and the Activity [7] was “inactive”.

For CC(C)(N)C(=O)N[C@H](COCc1ccccc1)C(=O)N1CCC2(CC1)CN(S(C)(=O)=O)c1ccccc12 [IBUTAMOREN], the EC50 [8] was 1.3 nM.

Compound CC(=O)NC(C)(C)C(=O)N[C@@H](Cc1c[nH]c2ccccc12)C(=O)N1CCC[C@@]2(CC1)C(=O)Nc1ccccc12 has an inhibition of growth at 1 µM [3] of 2.1% and an inhibition of growth at 0.001 µM [5] of 1.2%.

With CCCCCCCC(=O)OC[C@H](NC(=O)CNC(=O)[C@@H](N)CCCNC(=N)N)C(=O)N[C@@H](CO)C(=O)N[C@@H](Cc1ccccc1)C(=O)N[C@@H](CC(C)C)C(=O)N[C@@H](CO)C(=O)N1CCC[C@H]1C(=O)N[C@@H](CCC(=O)O)C(=O)N[C@@H](Cc1cnc[nH]1)C(=O)N[C@@H](CCC(N)=O)C(=O)N[C@@H](CCCCN)C(=O)N[C@@H](C)C(=O)N[C@@H](CCC(N)=O)C(=O)N[C@@H](CCC(N)=O)C(=O)N[C@@H](CCCNC(=N)N)C(=O)N[C@@H](CCCCN)C(=O)N[C@@H](CCC(=O)O)C(=O)N[C@@H](CO)C(=O)N[C@@H](CCCCN)C(=O)N[C@@H](CCCCN)C(=O)N1CCC[C@H]1C(=O)N1CCC[C@H]1C(=O)N[C@@H](C)C(=O)N[C@@H](CCCCN)C(=O)N[C@@H](CC(C)C)C(=O)N[C@@H](CCC(N)=O)C(=O)N1CCC[C@H]1C(=O)O [GHRELIN] the “growth inhibition (GI)” value [2] was “inactive”, the inhibition of growth at 1 µM [3] was -25% and the “growth inhibition (GI)” value [4] was “inactive”. The inhibition of growth at 0.001 µM [5] was -38% and the Activity [6] was “Active”.

For CC(C)(N)C(=O)N[C@@H](Cc1c[nH]c2ccccc12)C(=O)N1CCC[C@]2(CC1)C(=O)Nc1ccccc12, the inhibition of growth at 1 µM [3] was -15% and the inhibition of growth at 0.001 µM [5] was -10%.

Compound CC(C)(N)C(=O)N[C@H](Cc1c[nH]c2ccccc12)C(=O)N1CCC[C@@]2(CC1)C(=O)Nc1ccccc12 has an inhibition of growth at 1 µM [3] of -5.5% and an inhibition of growth at 0.001 µM [5] of -4.8%.

For CC(C)(N)C(=O)N[C@H](Cc1c[nH]c2ccccc12)C(=O)N1CCC[C@]2(CC1)C(=O)Nc1ccccc12, the inhibition of growth at 1 µM [3] was 9.7% and the inhibition of growth at 0.001 µM [5] was -2.4%.
